Results: ChEMBL document CHEMBL1145811, “Synthesis and antibacterial activity of a novel series of acylides: 3-O-(3-pyridyl)acetylerythromycin A derivatives” (J Med Chem, 2003)
In brackets after ≈: the same amount, converted by molar mass.

Columns and labels:
Assay type in all cases: functional
[1] = tested on: Streptococcus pneumoniae; assay: In vitro minimum inhibitory concentration for antibacterial activity against erythromycin-susceptible strain Streptococcus pneumoniae IID553
Outline: (§1)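 MIC by agar dilution following the Japan Society of Chemotherapy standard method for aerobic bacteria. S. aureus 209P-JC and S. pneumoniae IID553 are erythromycin-susceptible strains.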

[2] = tested on: Haemophilus influenzae; assay: In vitro minimum inhibitory concentration for antibacterial activity against Haemophilus influenzae ATCC 33533 (ampicillin-resistant strain that produces beta-lactamase)
Outline: (§2)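 Agar dilution MIC determined by the Japan Society of Chemotherapy standard method for aerobic bacteria.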

[3] = tested on: Staphylococcus aureus; assay: In vitro minimum inhibitory concentration for antibacterial activity against erythromycin-susceptible strain Staphylococcus aureus […]; outline: as §1
[4] = tested on: Streptococcus pneumoniae; assay: In vitro minimum inhibitory concentration for antibacterial activity against Streptococcus pneumoniae 211 (MLSb-resistant strain encoded by the erm(B) gene); outline: as §2
[5] = tested on: Staphylococcus aureus; assay: In vitro minimum inhibitory concentration for antibacterial activity against Staphylococcus aureus SR138 (constitutively MLSb-resistant strain encoded by the erm(A) gene); outline: as §2
[6] = tested on: Haemophilus influenzae; assay: In vitro minimum inhibitory concentration for antibacterial activity against Haemophilus influenzae ATCC 43095 (ampicillin-susceptible strain that does not produce beta-lactamase); outline: as §2
[7] = tested on: Staphylococcus aureus; assay: In vitro minimum inhibitory concentration for antibacterial activity against Staphylococcus aureus B1 (inducibly MLSb-resistant strain encoded by the erm(C) gene); outline: as §2
[8] = tested on: Streptococcus pneumoniae; assay: In vitro minimum inhibitory concentration for antibacterial activity against Streptococcus pneumoniae 210 (efflux-resistant strain encoded by the mef(A) gene); outline: as §2

Structure (SMILES)	MIC [1]	MIC [2]	MIC [3]	MIC [4]	MIC [5]	MIC [6]	MIC [7]	MIC [8]
CC[C@H]1OC(=O)[C@H](C)[C@@H](OC(=O)Cc2ccccc2)[C@H](C)[C@@H](O[C@@H]2O[C@H](C)C[C@H](N(C)C)[C@H]2O)[C@@](C)(OC)C[C@@H](C)C(=O)[C@H](C)[C@@H](O)[C@]1(C)O	0.78 mg/L (≈ 1.1 µM)	100 mg/L (≈ 141 µM)	1.56 mg/L (≈ 2.2 µM)	> 100 mg/L	> 100 mg/L	100 mg/L (≈ 141 µM)	6.25 mg/L (≈ 8.83 µM)	0.78 mg/L (≈ 1.1 µM)
CC[C@H]1OC(=O)[C@H](C)[C@@H](OC(=O)Cc2ccccn2)[C@H](C)[C@@H](OC2O[C@H](C)C[C@H](N(C)C)[C@H]2O)[C@@](C)(OC)C[C@@H](C)C(=O)[C@H](C)[C@@H](O)[C@]1(C)O (stereo partly drawn)	0.39 mg/L (≈ 0.55 µM)	25 mg/L (≈ 35.3 µM)	1.56 mg/L (≈ 2.2 µM)	> 100 mg/L	> 100 mg/L	50 mg/L (≈ 70.5 µM)	1.56 mg/L (≈ 2.2 µM)	0.39 mg/L (≈ 0.55 µM)
CC[C@H]1OC(=O)[C@H](C)[C@@H](OC(=O)Cc2cccnc2)[C@H](C)[C@@H](OC2O[C@H](C)C[C@H](N(C)C)[C@H]2O)[C@@](C)(OC)C[C@@H](C)C2=NCCN3C(=O)O[C@@]1(C)[C@H]3[C@H]2C (stereo partly drawn)	0.05 mg/L (≈ 0.0659 µM)	3.13 mg/L (≈ 4.12 µM)	0.2 mg/L (≈ 0.264 µM)	> 100 mg/L	> 100 mg/L	6.25 mg/L (≈ 8.24 µM)	0.39 mg/L (≈ 0.514 µM)	0.2 mg/L (≈ 0.264 µM)
CC[C@H]1OC(=O)[C@H](C)[C@@H](OC(=O)Cc2ccncc2)[C@H](C)[C@@H](OC2O[C@H](C)C[C@H](N(C)C)[C@H]2O)[C@@](C)(OC)C[C@@H](C)C(=O)[C@H](C)[C@@H](O)[C@]1(C)O (stereo partly drawn)	0.39 mg/L (≈ 0.55 µM)	50 mg/L (≈ 70.5 µM)	0.78 mg/L (≈ 1.1 µM)	> 100 mg/L	> 100 mg/L	50 mg/L (≈ 70.5 µM)	1.56 mg/L (≈ 2.2 µM)	0.39 mg/L (≈ 0.55 µM)
CC[C@H]1OC(=O)[C@H](C)[C@@H](OC(=O)Cc2cccnc2)[C@H](C)[C@@H](OC2O[C@H](C)C[C@H](N(C)C)[C@H]2O)[C@@](C)(O)C[C@@H](C)[C@H](O)[C@H](C)[C@@H](O)[C@]1(C)O (stereo partly drawn)	0.78 mg/L (≈ 1.12 µM)	12.5 mg/L (≈ 17.9 µM)	3.13 mg/L (≈ 4.49 µM)	> 100 mg/L	> 100 mg/L	12.5 mg/L (≈ 17.9 µM)	6.25 mg/L (≈ 8.97 µM)	0.78 mg/L (≈ 1.12 µM)
CC[C@H]1OC(=O)[C@H](C)[C@@H](OC(=O)Cc2ccccn2)[C@H](C)[C@@H](OC2O[C@H](C)C[C@H](N(C)C)[C@H]2O)[C@@]2(C)C[C@@H](C)[C@H](OC(=O)O2)[C@H](C)[C@H]2OC(=O)O[C@@]21C (stereo partly drawn)	0.05 mg/L (≈ 0.0668 µM)	6.25 mg/L (≈ 8.35 µM)	0.2 mg/L (≈ 0.267 µM)	100 mg/L (≈ 134 µM)	> 100 mg/L	6.25 mg/L (≈ 8.35 µM)	0.78 mg/L (≈ 1.04 µM)	0.2 mg/L (≈ 0.267 µM)
CC[C@H]1OC(=O)[C@H](C)[C@@H](O)[C@H](C)[C@@H](OC2O[C@H](C)C[C@H](N(C)C)[C@H]2O)[C@@]2(C)C[C@@H](C)[C@H](OC(=O)O2)[C@H](C)[C@H]2OC(=O)O[C@@]21C (stereo partly drawn)	0.78 mg/L (≈ 1.24 µM)	100 mg/L (≈ 159 µM)	12.5 mg/L (≈ 19.8 µM)	> 100 mg/L	> 100 mg/L	50 mg/L (≈ 79.4 µM)	> 100 mg/L	1.56 mg/L (≈ 2.48 µM)
CC[C@H]1OC(=O)[C@H](C)[C@@H](OC(=O)Cc2cccnc2)[C@H](C)[C@@H](OC2O[C@H](C)C[C@H](N(C)C)[C@H]2O)[C@@](C)(O)C[C@@H](C)/C(=N\O)[C@H](C)[C@@H](O)[C@]1(C)O (stereo partly drawn)	0.39 mg/L (≈ 0.549 µM)	12.5 mg/L (≈ 17.6 µM)	1.56 mg/L (≈ 2.2 µM)	> 100 mg/L	> 100 mg/L	12.5 mg/L (≈ 17.6 µM)	1.56 mg/L (≈ 2.2 µM)	0.78 mg/L (≈ 1.1 µM)
CC[C@H]1OC(=O)[C@H](C)[C@@H](OC(=O)c2cccc(OC)c2)[C@H](C)[C@@H](OC2O[C@H](C)C[C@H](N(C)C)[C@H]2O)[C@@](C)(OC)C[C@@H](C)C(=O)[C@H](C)[C@@H](O)[C@]1(C)O (stereo partly drawn)	1.56 mg/L (≈ 2.15 µM)	100 mg/L (≈ 138 µM)	25 mg/L (≈ 34.5 µM)	> 100 mg/L	> 100 mg/L	> 100 mg/L	50 mg/L (≈ 69.1 µM)	1.56 mg/L (≈ 2.15 µM)
CC[C@H]1OC(=O)[C@H](C)[C@@H](OC(=O)Cc2cccnc2)[C@H](C)[C@@H](OC2O[C@H](C)C[C@H](N(C)C)[C@H]2O)[C@@](C)(O)C[C@@H](C)C(=O)[C@H](C)[C@H]2OC(=O)O[C@@]21C (stereo partly drawn)	0.05 mg/L (≈ 0.0694 µM)	3.13 mg/L (≈ 4.34 µM)	0.2 mg/L (≈ 0.277 µM)	> 100 mg/L	> 100 mg/L	3.13 mg/L (≈ 4.34 µM)	0.39 mg/L (≈ 0.541 µM)	0.2 mg/L (≈ 0.277 µM)
CC[C@H]1OC(=O)[C@H](C)[C@@H](OC(=O)Cc2ccc(OC)cc2)[C@H](C)[C@@H](OC2O[C@H](C)C[C@H](N(C)C)[C@H]2O)[C@@](C)(OC)C[C@@H](C)C(=O)[C@H](C)[C@@H](O)[C@]1(C)O (stereo partly drawn)	0.78 mg/L (≈ 1.06 µM)	50 mg/L (≈ 67.8 µM)	1.56 mg/L (≈ 2.11 µM)	> 100 mg/L	> 100 mg/L	100 mg/L (≈ 136 µM)	12.5 mg/L (≈ 16.9 µM)	0.78 mg/L (≈ 1.06 µM)
